This note sets out measurements from ChEMBL document CHEMBL4007396, “New diphenylmethane derivatives as peroxisome proliferator-activated receptor alpha/gamma dual agonists endowed with anti-proliferative effects and mitochondrial activity” (Eur J Med Chem, 2017).

Series [1] concerns HT-29. Kind of series: Growth inhibition of human HT-29 cells assessed as cell vitality at 5 to 10 uM up to 72 hrs by hemocytometry relative to control. Format: functional. Also noted: scale not given: the % may be the effect or the level left. Put shortly:
(§1)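 Exponentially growing HT-29 colon adenocarcinoma cells (D-MEM, 10% FBS, 37 °C, 5% CO2) exposed to vehicle (DMSO, final <0.1%) or 1, 5 and 10 μM compound in 10% FBS medium for 24, 48 and 72 hs; cells washed, trypsinized and counted by Bürker hemocytometer, three counts per well. Viability relative to vehicle; mean ± SD of three independent experiments in duplicate.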

The test system of series [2] is HT-29. Nature of the series: Growth inhibition of human HT-29 cells assessed as cell vitality at 5 uM up to 72 hrs by hemocytometry relative to control. Format: functional. Also noted: scale not given: the % may be the effect or the level left. Put shortly:
as §1

The nature of series [3]: Growth inhibition of HEK293T cells assessed as cell vitality at 10 uM after 48 hrs by hemocytometry relative to control. Format: cell-based, HEK-293T. Particulars: human, read-out: Activity. Put shortly: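 HEK293T grown in DMEM with 10% FBS, penicillin-streptomycin and L-glutamine, exposed 48 h to 10 μM compound (DMSO under 0.1% final) alongside HT-29. Cells trypsinized and counted on a Bürker hemocytometer, three counts per well; viability relative to vehicle-treated cells; three independent experiments in duplicate, mean ± SD.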

Series [4] deals with HT-29. Kind of series: Growth inhibition of human HT-29 cells assessed as cell vitality at 10 uM after 48 hrs by hemocytometry relative to control. Also noted: scale not given: the % may be the effect or the level left. Format: functional. Put shortly: as §1

Take `C[C@@H](Oc1ccc(Cc2ccc(OCc3coc(-c4ccccc4)n3)cc2)cc1)C(=O)O`: in the series on HT-29 [1], the Activity is 40 - 60%.
With `C[C@H](Oc1ccc(Cc2ccc(OCc3coc(-c4ccccc4)n3)cc2)cc1)C(=O)O`, the values for the Activity in the series on HT-29 [2] and in the series on HT-29 [4] were 45% and 40%, respectively. The viability at 48 h, 10 µM in series [3] is 75%.
